One test deals with T1, hGYS1Δ634S8,11N (Homo sapiens, UniProt P13807, S11N/S8N).
T1 sequence (P13807 1-634 S8N/S11N limits assumed): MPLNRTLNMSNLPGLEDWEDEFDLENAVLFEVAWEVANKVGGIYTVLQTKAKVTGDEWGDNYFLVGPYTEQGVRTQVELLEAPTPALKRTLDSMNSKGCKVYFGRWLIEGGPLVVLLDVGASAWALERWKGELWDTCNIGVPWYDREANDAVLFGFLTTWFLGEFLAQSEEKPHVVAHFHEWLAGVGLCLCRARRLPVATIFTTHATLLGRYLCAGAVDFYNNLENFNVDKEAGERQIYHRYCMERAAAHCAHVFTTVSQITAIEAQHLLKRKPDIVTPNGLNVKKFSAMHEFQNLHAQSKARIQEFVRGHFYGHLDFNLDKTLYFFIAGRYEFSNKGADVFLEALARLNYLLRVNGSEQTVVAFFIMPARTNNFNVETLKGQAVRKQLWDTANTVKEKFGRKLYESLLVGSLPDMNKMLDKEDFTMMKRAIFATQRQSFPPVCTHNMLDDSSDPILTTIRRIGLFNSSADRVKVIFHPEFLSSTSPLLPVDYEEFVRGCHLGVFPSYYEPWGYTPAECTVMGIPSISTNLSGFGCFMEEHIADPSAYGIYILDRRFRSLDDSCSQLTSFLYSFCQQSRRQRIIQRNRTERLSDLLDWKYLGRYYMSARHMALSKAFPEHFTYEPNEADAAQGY
Nature of the test: 14C-glucose incorporation assay, hGYS1Δ634S8,11N inhibition. The test is classed as biochemical. Particulars: read-out: inhibition of truncated hGYS1 (hGYS1Δ634S8,11N).

Test [1] has as its target T2, GS activity in HEK293-PTG cell lysates (Homo sapiens, UniProt P13807).
T2 sequence (P13807 1-737): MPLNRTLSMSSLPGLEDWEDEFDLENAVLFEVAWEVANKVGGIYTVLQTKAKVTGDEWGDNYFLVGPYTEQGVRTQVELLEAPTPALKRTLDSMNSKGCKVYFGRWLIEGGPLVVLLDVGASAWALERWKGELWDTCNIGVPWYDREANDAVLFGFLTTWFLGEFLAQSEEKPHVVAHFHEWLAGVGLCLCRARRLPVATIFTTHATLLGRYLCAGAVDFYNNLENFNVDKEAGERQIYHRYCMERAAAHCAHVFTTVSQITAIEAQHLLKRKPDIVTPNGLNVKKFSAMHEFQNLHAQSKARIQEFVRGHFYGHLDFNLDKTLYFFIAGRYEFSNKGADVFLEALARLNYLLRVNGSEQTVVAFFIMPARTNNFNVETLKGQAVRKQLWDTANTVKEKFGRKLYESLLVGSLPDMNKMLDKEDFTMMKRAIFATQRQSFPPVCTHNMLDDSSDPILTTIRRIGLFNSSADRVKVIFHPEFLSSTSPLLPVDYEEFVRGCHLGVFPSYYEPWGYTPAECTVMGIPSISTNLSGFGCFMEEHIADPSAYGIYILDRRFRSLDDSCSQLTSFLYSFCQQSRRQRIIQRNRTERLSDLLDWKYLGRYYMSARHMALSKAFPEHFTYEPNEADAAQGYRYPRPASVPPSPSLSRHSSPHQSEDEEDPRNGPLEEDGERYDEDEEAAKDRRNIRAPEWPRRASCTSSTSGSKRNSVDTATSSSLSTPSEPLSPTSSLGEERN
Nature of the test: GS activity in HEK293-PTG cell lysates, 14C-glucose incorporation. The test is classed as biochemical. Particulars: 100 μM compound; 0.15 mg/mL lysate; 0.2 mM UDPG, 1 mM G6P. Put shortly: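 HEK293 cells stably transfected with mouse PTG (hygromycin-selected mixed clones) were grown to confluence. Cells were lysed in EDTA/EGTA/NaF buffer with protease inhibitors, vanadate and Triton, freeze-scraped, sonicated, and the lysate diluted 10-fold. Assay: 50 mM Tris-HCl pH 7.8, 6.7 mg/ml glycogen, 0.2 mM UDPG, 1 mM G6P, 2% DMSO, test compound 100 µM. Read-out: 14C-glucose incorporation as % of DMSO control.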

The target in test [2] is T3, yGsy2p (Saccharomyces cerevisiae, UniProt P27472).
T3 sequence (P27472 1-705): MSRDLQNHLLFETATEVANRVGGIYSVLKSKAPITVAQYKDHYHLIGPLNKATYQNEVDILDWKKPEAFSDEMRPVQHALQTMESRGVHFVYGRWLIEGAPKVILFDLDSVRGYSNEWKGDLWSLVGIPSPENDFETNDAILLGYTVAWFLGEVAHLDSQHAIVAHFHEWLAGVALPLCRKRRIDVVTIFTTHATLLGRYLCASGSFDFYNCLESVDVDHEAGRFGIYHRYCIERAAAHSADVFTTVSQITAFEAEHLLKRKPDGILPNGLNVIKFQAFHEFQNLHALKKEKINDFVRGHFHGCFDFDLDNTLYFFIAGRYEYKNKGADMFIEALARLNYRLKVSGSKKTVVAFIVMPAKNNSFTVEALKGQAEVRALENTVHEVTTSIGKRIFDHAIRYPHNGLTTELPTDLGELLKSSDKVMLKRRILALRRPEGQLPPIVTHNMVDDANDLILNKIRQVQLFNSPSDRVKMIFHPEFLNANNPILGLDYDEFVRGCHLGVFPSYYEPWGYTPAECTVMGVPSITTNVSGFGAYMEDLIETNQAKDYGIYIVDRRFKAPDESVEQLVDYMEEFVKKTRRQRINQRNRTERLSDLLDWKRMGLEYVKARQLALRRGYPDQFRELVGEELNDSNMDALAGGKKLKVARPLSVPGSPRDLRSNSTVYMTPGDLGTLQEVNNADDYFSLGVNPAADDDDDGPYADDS
Put plainly: 14C-glucose incorporation assay, yGsy2p inhibition. The test is classed as biochemical. Particulars: co-variation of UDPG and inhibitor.

Test [3] has as its target T4, GS activity in Rat-1 cell lysates (Rattus norvegicus, UniProt A2RRU1).
T4 sequence (A2RRU1 1-738): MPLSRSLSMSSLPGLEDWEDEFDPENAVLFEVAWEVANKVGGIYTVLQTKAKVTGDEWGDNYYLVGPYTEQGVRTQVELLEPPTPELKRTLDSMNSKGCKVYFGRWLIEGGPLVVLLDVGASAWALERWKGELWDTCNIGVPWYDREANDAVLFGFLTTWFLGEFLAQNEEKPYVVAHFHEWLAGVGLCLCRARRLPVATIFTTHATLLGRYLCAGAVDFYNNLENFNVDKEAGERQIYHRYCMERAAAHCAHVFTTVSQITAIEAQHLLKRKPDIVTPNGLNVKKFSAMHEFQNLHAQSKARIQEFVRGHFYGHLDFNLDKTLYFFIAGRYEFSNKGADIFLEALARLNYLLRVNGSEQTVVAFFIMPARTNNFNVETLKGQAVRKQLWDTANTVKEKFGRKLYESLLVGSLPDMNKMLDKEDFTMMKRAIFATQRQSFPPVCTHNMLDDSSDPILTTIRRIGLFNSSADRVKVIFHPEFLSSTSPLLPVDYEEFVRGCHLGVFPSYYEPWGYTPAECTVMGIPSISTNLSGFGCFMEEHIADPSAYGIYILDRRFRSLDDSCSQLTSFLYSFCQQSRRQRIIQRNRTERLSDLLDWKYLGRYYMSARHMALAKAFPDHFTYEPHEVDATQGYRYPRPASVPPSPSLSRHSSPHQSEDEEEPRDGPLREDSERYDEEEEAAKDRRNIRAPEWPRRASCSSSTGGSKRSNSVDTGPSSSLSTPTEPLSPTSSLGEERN
Nature of the test: GS activity in Rat-1 cell lysates, 14C-glucose incorporation. The test is classed as biochemical. Particulars: 100 μM compound; 0.75 mg/mL lysate; 0.2 mM UDPG, 1 mM G6P. Put shortly:
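Rat-1 fibroblasts were grown in DMEM/10% FBS to confluence. Cells were lysed in EDTA/EGTA/NaF buffer with protease inhibitors, vanadate and Triton, freeze-scraped, sonicated, and the lysate diluted 2-fold. Assay: 50 mM Tris-HCl pH 7.8, 6.7 mg/ml glycogen, 0.2 mM UDPG, 1 mM G6P, 2% DMSO, test compound 100 µM. Read-out: 14C-glucose incorporation as % of DMSO control.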

The target in test [4] is T5, hGYS1 (Homo sapiens, UniProt P13807).
T5 sequence (P13807 1-737): T2 sequence (P13807 1-737)
Put plainly: Activation of hGYS1 by G6P or GlcN6P, 14C-glucose incorporation assay. The format is biochemical. Summed up: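 Full-length human GYS1 was expressed in insect cells. Radiochemical 14C-glucose incorporation assay run at varied G6P or GlcN6P. % activation was plotted against activator concentration and fitted to a hyperbolic binding equation to give AC50. Done in triplicate.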

Test [5] concerns the target T3, yGsy2p. Nature of the test: Fluorescence polarization competitive displacement of tracer from yGsy2p. The test is classed as binding. Summed up:
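Fluorescein-labelled glucosamine-6-phosphate tracer at 20 nM final with 4.2 µM yeast Gsy2p in 15 mM Tris-HCl pH 7.8, 15 mM NaCl. Unlabelled G6P titrated from 0.68 µM to 40 mM. Incubated 10 min at 25°C, then polarization read (ex 485/em 535 nm, mP). EC50 of the displacement fit taken as Kd. Triplicate.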

The target in test [6] is T3, yGsy2p. Nature of the test: Activation of yGsy2p by G6P, 14C-glucose incorporation assay. The format is biochemical. Put shortly: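 His-tagged yeast Gsy2p was expressed in E. coli BL21(DE3) and purified by Ni-NTA then Q-Sepharose. Radiochemical 14C-glucose incorporation assay run at varied G6P. % activation was fitted to a hyperbolic binding equation to give AC50. Done in triplicate.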

Test [7] has as its target T5, hGYS1. Put plainly: Fluorescence polarization displacement of tracer from hGYS1. The test is classed as binding. Particulars: FP assay with hGYS1.
The target in the next test is T6, wild-type hGYS1 (Homo sapiens, UniProt P13807).
T6 sequence (P13807 1-737): T2 sequence (P13807 1-737)
Nature of the test: 14C-glucose incorporation assay, wild-type hGYS1 inhibition. Particulars: for improvement in potency toward hGYS1 relative to H23: ratio of IC50 values versus H23. The test is classed as biochemical.

For the next test, the target named is yGsy2p Y513L mutant (Saccharomyces cerevisiae, UniProt P27472, Y513L). Put plainly: Inhibition of yGsy2p active-site mutant Y513L. The test is classed as biochemical. Particulars: saturating G6P (7.2 mM).
Sequence of yGsy2p Y513L mutant (P27472 whole entry Y513L): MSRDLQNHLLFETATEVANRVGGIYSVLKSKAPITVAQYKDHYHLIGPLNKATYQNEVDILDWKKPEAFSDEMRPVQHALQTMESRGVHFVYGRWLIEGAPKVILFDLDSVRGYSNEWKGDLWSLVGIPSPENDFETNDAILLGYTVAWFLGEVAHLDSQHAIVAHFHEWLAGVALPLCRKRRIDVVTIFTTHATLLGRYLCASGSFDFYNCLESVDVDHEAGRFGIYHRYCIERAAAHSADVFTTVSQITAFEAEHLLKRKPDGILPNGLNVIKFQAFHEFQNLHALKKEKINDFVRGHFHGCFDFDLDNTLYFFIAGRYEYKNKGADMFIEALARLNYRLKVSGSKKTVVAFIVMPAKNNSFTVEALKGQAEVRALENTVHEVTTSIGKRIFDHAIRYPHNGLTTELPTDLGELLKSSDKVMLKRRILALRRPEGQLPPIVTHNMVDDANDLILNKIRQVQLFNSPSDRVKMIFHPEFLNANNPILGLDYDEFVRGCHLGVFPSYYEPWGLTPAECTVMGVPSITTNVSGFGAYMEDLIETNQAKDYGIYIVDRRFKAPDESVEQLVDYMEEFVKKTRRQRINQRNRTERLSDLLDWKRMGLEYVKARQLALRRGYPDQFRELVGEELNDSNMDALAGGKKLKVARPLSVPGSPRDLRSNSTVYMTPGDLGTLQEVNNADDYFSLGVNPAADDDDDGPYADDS
Test [8] deals with T3, yGsy2p. Nature of the test: Fluorescence polarization saturation binding of tracer to yGsy2p. Summed up:
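Yeast Gsy2p titrated from 0 to 50 µM against 20 nM final fluorescein-labelled glucosamine-6-phosphate tracer in 15 mM Tris-HCl pH 7.8, 15 mM NaCl. Incubated 10 min at 25°C, then polarization read (ex 485/em 535 nm, mP). Saturation curve fitted to a hyperbolic equation for Kd. Triplicate.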

“Also recorded” adds a separate entry of the source. Some results are limits rather than exact numbers.

Turning to `COc1cc(-c2c(-c3ccccc3)ncn2CCC2CCCN2C)ccc1O` (racemic) [Compound H23, (rac)-2-methoxy-4-(1-(2-(1-methylpyrrolidin-2-yl)ethyl)-4-phenyl-1H-imidazol-5-yl)phenol], on hGYS1Δ634S8,11N, the inhibition at 100 µM was over 20%. Also, the “reduction of synthase activity in HEK293-PTG cell lysate” value in test [1] is reported as “did not significantly inhibit”. Further, the “mode of inhibition of yGsy2p with respect to varied UDPG” value on yGsy2p [2] is on record as “competitive”. In addition, the “reduction of synthase activity in Rat-1 cell lysate” value in test [3] was “did not significantly inhibit”.
For `O=c1ccn([C@@H]2O[C@H](COP(=O)(O)OP(=O)(O)O)[C@@H](O)[C@H]2O)c(=O)[nH]1` [UDP, reference compound], the “mode of inhibition of yGsy2p with respect to varied UDPG” value on yGsy2p [2] is given as “competitive”.
Compound `N[C@H]1C(O)O[C@H](COP(=O)(O)O)[C@@H](O)[C@@H]1O` (stereo partly drawn) [GlcN6P, glucosamine-6-phosphate] yielded an AC50 on hGYS1 [4] of 5900 ± 100 µM.
On to `O=C[C@H](O)[C@@H](O)[C@H](O)[C@H](O)COP(=O)(O)O` [Compound G6P, glucose-6-phosphate], for which the AC50 at hGYS1 [4] stood at 1600 ± 100 µM; at yGsy2p [6] it was 98.1 ± 3.1 µM. The Kd on yGsy2p [5] is 70.9 ± 3.6 µM. On hGYS1 [7], the “displacement of GlcN6P-coupled fluorophore or fluorophore alone from hGYS1” value is “unable to displace”.
For `Cc1[nH]nc(-c2ccc(O)c(O)c2O)c1-c1ccc(Cl)cc1` [Compound 11], at wild-type hGYS1, the “improvement in potency toward hGYS1 relative to H23” value is recorded as 16 fold.
In the case of `Oc1ccc(-c2c(-c3ccc(O)c(O)c3O)n[nH]c2C(F)(F)F)cc1` [Compound 23, 4-(4-(4-hydroxyphenyl)-3-(trifluoromethyl)-1H-pyrazol-5-yl)pyrogallol], at yGsy2p Y513L mutant, the “inhibition of Y513L mutant compared with wild-type yGsy2p” value is recorded as “compromised; also recorded: decreased potency”. Besides, the “improvement in potency toward hGYS1 relative to H23” value at wild-type hGYS1 is reported as “more than 300 fold”. For the same compound, on wild-type hGYS1 (versus UDPG), the “mode of inhibition for wild-type hGYS1” value is recorded as “competitive”.
With `O=C(O)CCc1ccc(-c2ccccc2)n1-c1ccc(O)cc1` [Compound 7], the “reduction of synthase activity in HEK293-PTG cell lysate” value in test [1] is “did not significantly inhibit”. The “reduction of synthase activity in Rat-1 cell lysate” value in [3] is “did not significantly inhibit”. Further, the “improvement in potency toward hGYS1 relative to H23” value on wild-type hGYS1 is listed as 2 fold.
The compound `O=C(CSCCC(=O)N[C@@H]1[C@@H](O)[C@H](O)[C@@H](COP(=O)(O)O)O[C@H]1O)Nc1ccc(-c2c3ccc(=O)cc-3oc3cc(O)ccc23)c(C(=O)O)c1` [GlcN6P-fluorescein-5-Ex] displayed a Kd on yGsy2p [8] of 7.6 ± 0.7 µM.

The values are drawn from publication PMC7233370 (Journal of medicinal chemistry, 2020).
